Laboratory results: ChEMBL document CHEMBL3396951, “Design, synthesis and SAR studies of GABA uptake inhibitors derived from 2-substituted pyrrolidine-2-yl-acetic acids” (Bioorg Med Chem, 2015)

Columns and labels:
[1] = target: T1, GABA transporter 2 (Mus musculus) (UniProt P31651); test: Inhibition of mouse GAT2 expressed in HEK293 cells assessed as remaining [3H]GABA uptake at 1 mM by [3H]GABA uptake assay; format: cell-based
T1 sequence (whole entry): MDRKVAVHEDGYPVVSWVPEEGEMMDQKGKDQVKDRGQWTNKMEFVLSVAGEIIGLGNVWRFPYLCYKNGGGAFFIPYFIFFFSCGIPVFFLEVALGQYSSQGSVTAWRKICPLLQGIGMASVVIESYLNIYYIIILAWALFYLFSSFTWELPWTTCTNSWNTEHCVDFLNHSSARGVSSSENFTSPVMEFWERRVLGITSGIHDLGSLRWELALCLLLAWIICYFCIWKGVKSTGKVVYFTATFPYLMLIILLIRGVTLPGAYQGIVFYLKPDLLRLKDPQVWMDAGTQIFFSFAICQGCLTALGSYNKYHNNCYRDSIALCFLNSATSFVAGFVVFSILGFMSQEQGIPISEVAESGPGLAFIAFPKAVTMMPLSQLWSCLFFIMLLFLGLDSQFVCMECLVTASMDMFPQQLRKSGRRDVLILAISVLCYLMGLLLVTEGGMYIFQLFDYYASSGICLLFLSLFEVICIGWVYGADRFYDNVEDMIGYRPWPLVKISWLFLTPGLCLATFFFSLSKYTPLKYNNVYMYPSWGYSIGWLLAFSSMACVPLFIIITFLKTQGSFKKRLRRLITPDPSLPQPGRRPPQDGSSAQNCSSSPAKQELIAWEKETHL
Outline: (§1)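 Radioactive [3H]GABA uptake run in HEK293 cells expressing mGAT1–4 with 1 mM test substance. Readout is % remaining uptake relative to an inhibitor-free control.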

[2] = target: T2, GABA transporter 4 (Mus musculus, UniProt P31650); test: Inhibition of mouse GAT4 expressed in HEK293 cells by [3H]GABA uptake assay; format: cell-based
T2 sequence (P31650 whole entry): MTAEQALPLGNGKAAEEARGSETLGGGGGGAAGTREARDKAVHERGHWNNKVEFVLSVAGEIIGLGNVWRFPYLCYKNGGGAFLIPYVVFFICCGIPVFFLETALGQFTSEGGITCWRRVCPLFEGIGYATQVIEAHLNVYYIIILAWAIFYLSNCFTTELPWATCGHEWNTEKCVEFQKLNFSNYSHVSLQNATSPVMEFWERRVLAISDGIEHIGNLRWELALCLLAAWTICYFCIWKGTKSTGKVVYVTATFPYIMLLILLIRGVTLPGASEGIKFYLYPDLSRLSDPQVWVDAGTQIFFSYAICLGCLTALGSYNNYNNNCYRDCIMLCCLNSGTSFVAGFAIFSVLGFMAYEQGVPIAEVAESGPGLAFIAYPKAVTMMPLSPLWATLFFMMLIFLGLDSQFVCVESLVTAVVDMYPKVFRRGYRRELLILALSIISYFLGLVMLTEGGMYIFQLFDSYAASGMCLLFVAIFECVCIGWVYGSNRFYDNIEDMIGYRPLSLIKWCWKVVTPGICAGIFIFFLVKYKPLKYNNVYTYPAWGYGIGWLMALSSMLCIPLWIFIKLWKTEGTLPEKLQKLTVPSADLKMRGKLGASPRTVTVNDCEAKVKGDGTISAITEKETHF

[3] = target: T3, Sodium- and chloride-dependent GABA transporter 1 (Mus musculus, UniProt P31648); test: Inhibition of mouse GAT1 expressed in HEK293 cells by [3H]GABA uptake assay; format: cell-based
[4] = target: T4, GABA transporter 3 (Mus musculus, UniProt P31649); test: Inhibition of mouse GAT3 expressed in HEK293 cells by [3H]GABA uptake assay; format: cell-based
T4 sequence (P31649 whole entry): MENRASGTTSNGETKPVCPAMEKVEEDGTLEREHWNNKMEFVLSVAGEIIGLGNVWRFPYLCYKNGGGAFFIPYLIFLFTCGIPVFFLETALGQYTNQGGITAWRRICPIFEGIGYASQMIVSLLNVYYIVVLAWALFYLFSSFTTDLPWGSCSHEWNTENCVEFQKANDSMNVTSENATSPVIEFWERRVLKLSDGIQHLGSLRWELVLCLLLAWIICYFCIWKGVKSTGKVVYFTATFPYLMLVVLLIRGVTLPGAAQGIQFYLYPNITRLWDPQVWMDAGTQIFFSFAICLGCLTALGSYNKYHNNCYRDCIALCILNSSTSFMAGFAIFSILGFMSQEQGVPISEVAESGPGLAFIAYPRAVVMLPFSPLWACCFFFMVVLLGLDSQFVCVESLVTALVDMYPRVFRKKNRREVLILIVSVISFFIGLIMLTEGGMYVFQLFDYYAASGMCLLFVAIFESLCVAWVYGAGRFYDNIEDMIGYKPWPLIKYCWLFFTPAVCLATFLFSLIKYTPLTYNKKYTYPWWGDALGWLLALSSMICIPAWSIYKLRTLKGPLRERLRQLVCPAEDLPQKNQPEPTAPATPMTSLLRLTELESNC

[5] = target: Sodium- and chloride-dependent GABA transporter 1 (Mus musculus) (UniProt P31648); test: Inhibition of mouse GAT1 expressed in HEK293 cells assessed as remaining [3H]GABA uptake at 1 mM by [3H]GABA uptake assay; format: cell-based; outline: as §1
[6] = target: T5, GABA transporter 4 (Mus musculus) (UniProt P31650); test: Inhibition of mouse GAT4 expressed in HEK293 cells assessed as remaining [3H]GABA uptake at 1 mM by [3H]GABA uptake assay; format: cell-based; outline: as §1
T5 sequence (whole entry): T2 sequence (P31650 whole entry)

[7] = target: T6, GABA transporter 3 (Mus musculus) (UniProt P31649); test: Inhibition of mouse GAT3 expressed in HEK293 cells assessed as remaining [3H]GABA uptake at 1 mM by [3H]GABA uptake assay; format: cell-based; outline: as §1
T6 sequence (whole entry): T4 sequence (P31649 whole entry)

[8] = target: T7, GABA transporter 2 (Mus musculus, UniProt P31651); test: Inhibition of mouse GAT2 expressed in HEK293 cells by [3H]GABA uptake assay; format: cell-based
T7 sequence (P31651 whole entry): T1 sequence (whole entry)
Outline: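 [3H]GABA uptake inhibition in HEK293 cells expressing mGAT1–4 or hGAT-1, reported as pIC50 (mean ± SEM, n = 3 independent experiments). The hGAT-1 assay matched the mGAT1 assay except that HEK293 […] expressing hGAT-1 was used.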

[9] = organism: Mus musculus; test: Selectivity for mouse GAT1 over mouse GAT4
[10] = target: T8, Sodium- and chloride-dependent GABA transporter 1 (Homo sapiens, UniProt P30531); test: Inhibition of human GAT1 expressed in HEK293 cells by [3H]GABA uptake assay; format: cell-based
[11] = target: T8, Sodium- and chloride-dependent GABA transporter 1; test: Binding affinity to human GAT1 expressed in HEK293 cells using NO71156 as unlabelled marker by LC-ESI-MS-MS based competitive MS binding assay; format: cell-based
Outline: (§2)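 Competitive MS Binding Assay using membrane preparations from HEK293 cells expressing the transporter. hGAT-1 membranes were prepared the same way as mGAT1 membranes. Affinity reported as pKi ± SEM from three independent experiments.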

[12] = target: T1, GABA transporter 2 (Mus musculus); test: Inhibition of mouse GAT2 expressed in HEK293 cells assessed as remaining [3H]GABA uptake at 100 uM by [3H]GABA uptake assay; format: cell-based
Outline: (§3)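 Transfected HEK293 cells (mGAT1–4) tested for [3H]GABA uptake at 100 µM test substance. Remaining uptake is expressed against a control without inhibitor.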

[13] = target: T5, GABA transporter 4 (Mus musculus); test: Inhibition of mouse GAT4 expressed in HEK293 cells assessed as remaining [3H]GABA uptake at 100 uM by [3H]GABA uptake assay; format: cell-based; outline: as §3
[14] = target: T3, Sodium- and chloride-dependent GABA transporter 1; test: Binding affinity to mouse GAT1 expressed in HEK293 cells using NO71156 as unlabelled marker by LC-ESI-MS-MS based competitive MS binding assay; format: cell-based; outline: as §2
[15] = target: T6, GABA transporter 3 (Mus musculus); test: Inhibition of mouse GAT3 expressed in HEK293 cells assessed as remaining [3H]GABA uptake at 100 uM by [3H]GABA uptake assay; format: cell-based; outline: as §3
[16] = target: Sodium- and chloride-dependent GABA transporter 1 (Mus musculus) (UniProt P31648); test: Inhibition of mouse GAT1 expressed in HEK293 cells assessed as remaining [3H]GABA uptake at 100 uM by [3H]GABA uptake assay; format: cell-based; outline: as §3

T8 sequence (P30531 whole entry): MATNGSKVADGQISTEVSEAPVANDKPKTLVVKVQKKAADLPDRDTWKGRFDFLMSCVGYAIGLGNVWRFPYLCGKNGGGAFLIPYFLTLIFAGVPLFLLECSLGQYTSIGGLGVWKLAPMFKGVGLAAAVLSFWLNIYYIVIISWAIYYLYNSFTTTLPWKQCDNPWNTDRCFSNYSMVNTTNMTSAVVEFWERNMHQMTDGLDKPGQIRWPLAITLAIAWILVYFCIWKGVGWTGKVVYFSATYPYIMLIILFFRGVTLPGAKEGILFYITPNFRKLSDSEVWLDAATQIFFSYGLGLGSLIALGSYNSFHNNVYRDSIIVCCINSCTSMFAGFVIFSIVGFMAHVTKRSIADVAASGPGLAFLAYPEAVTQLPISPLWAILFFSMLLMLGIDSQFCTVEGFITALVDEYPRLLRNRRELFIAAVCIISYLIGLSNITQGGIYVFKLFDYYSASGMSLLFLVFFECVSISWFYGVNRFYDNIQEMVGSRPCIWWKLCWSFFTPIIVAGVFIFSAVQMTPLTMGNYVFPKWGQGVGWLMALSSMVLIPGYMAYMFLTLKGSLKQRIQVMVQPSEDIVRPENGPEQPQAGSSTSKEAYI

Compound | Activity [1] | IC50 [2] | IC50 [3] | IC50 [4] | Activity [12] | Ki [14] | also measured
O=C(O)C[C@H]1CCCN1 | 81% | 1120 µM | 240 µM | 339 µM |  |  | 
O=C(O)C[C@@H]1CCCN1 | 77% | 309 µM | 407 µM | 141 µM |  |  | 
CC(C(=O)O)[C@H]1CCCN1 (mixture of isomers) | 59% | 339 µM |  | 309 µM |  |  | Activity [5]: 83%
CCC(C(=O)O)[C@H]1CCCN1 (mixture of isomers) | 82% |  |  |  |  |  | Activity [6]: 95%; Activity [7]: 78%; Activity [5]: 78%
O=C(O)[C@H](O)[C@H]1CCCN1 (racemic) |  | 14.1 µM | 1000 µM | 36.3 µM |  |  | IC50 [8]: 170 µM; Selectivity ratio [9]: > 71
O=C(O)[C@@H](O)[C@H]1CCCN1 (racemic) | 95% |  |  | 269 µM |  |  | Activity [6]: 61%; Activity [5]: 53%
N[C@@H](C(=O)O)[C@H]1CCCN1 (racemic) |  | 21.4 µM | 123 µM | 26.9 µM |  |  | IC50 [8]: 158 µM
N[C@H](C(=O)O)[C@H]1CCCN1 (racemic) | 52% | 372 µM |  |  |  |  | Activity [7]: 59%; Activity [5]: 1%
O=C(O)[C@H](O)[C@H]1CCCN1CCC=C(c1ccccc1)c1ccccc1 (racemic) |  |  | 25.1 µM |  | 89% | 3.89 µM | IC50 [10]: 13.8 µM; Ki [11]: 3.98 µM; Activity [13]: 59%; Activity [15]: 97%
O=C(O)[C@@H](O)[C@H]1CCCN1CCC=C(c1ccccc1)c1ccccc1 (racemic) |  |  | 2.29 µM | 100 µM | 60% | 0.145 µM | IC50 [10]: 1.91 µM; Ki [11]: 0.214 µM; Activity [13]: 55%
Cc1ccsc1C(=CCCN1CCC[C@@H]1[C@@H](O)C(=O)O)c1sccc1C (racemic) |  |  | 3.39 µM |  | 63% | 1.07 µM | IC50 [10]: 4.17 µM; Ki [11]: 1.1 µM; Activity [13]: 74%; Selectivity ratio [9]: > 29; Activity [15]: 90%
Cc1ccsc1C(=CCCN1CCC[C@@H]1[C@H](O)C(=O)O)c1sccc1C (racemic) |  |  | 2.14 µM | 42.7 µM | 58% | 0.102 µM | IC50 [10]: 0.724 µM; Ki [11]: 0.0661 µM; Activity [13]: 59%; Selectivity ratio [9]: > 47
COc1ccc(C(OCCN2CCC[C@@H]2[C@@H](O)C(=O)O)(c2ccc(OC)cc2)c2ccc(OC)cc2)cc1 (racemic) |  | 5.75 µM |  | 17 µM | 56% |  | Activity [16]: 68%
COc1ccc(C(OCCN2CCC[C@@H]2[C@H](O)C(=O)O)(c2ccc(OC)cc2)c2ccc(OC)cc2)cc1 (racemic) |  | 6.61 µM |  |  | 64% |  | Activity [16]: 80%; Activity [15]: 70%
N[C@@H](C(=O)O)[C@H]1CCCN1CCC=C(c1ccccc1)c1ccccc1 (racemic) |  | 17.4 µM | 49 µM | 11.5 µM | 66% |  | 
N[C@H](C(=O)O)[C@H]1CCCN1CCC=C(c1ccccc1)c1ccccc1 (racemic) |  |  | 34.7 µM |  | 61% |  | Activity [13]: 83%; Activity [15]: 71%
Cc1ccsc1C(=CCCN1CCC[C@@H]1[C@@H](N)C(=O)O)c1sccc1C (racemic) |  | 31.6 µM | 14.1 µM | 30.2 µM |  | 17.4 µM | Ki [11]: 20.4 µM; IC50 [8]: 42.7 µM
Cc1ccsc1C(=CCCN1CCC[C@@H]1[C@H](N)C(=O)O)c1sccc1C (racemic) |  | 100 µM | 100 µM |  |  | 37.2 µM | Ki [11]: 19.1 µM; IC50 [8]: 100 µM; Activity [15]: 63%
CC(C)(C(=O)O)[C@H]1CCCN1 (racemic) | 108% |  |  |  |  |  | Activity [6]: 95%; Activity [7]: 93%; Activity [5]: 83%
O=C(O)C1([C@H]2CCCN2)CCC1 (racemic) | 91% |  |  |  |  |  | Activity [6]: 110%; Activity [7]: 73%; Activity [5]: 92%
Cc1ccsc1C(=CCCN1CCC[C@@H](C(=O)O)C1)c1sccc1C [TIAGABINE] |  |  |  |  |  | 0.0372 µM | 
